Experimental data published in ChEMBL document CHEMBL4811308, “Design, synthesis and broad spectrum antibreast cancer activity of diarylindoles via induction of apoptosis in aggressive breast cancer cells” (Bioorg Med Chem, 2021).
Active and inactive are the calls of the source. No cut-off for these calls is given here.

What was measured:
PC-3 = experiment: Cytotoxicity against human PC-3 cells assessed as reduction in cell viability incubated for 24 hrs by MTT assay; assay type: functional, cell-based; details: PC-3, 24 h
How it was run: (§1)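 MTT viability: cells seeded at 1 × 10^4/well, grown 24 h, then exposed to a concentration range of compound for 24 h. MTT (5 mg/mL stock) added for 3 h, formazan dissolved in DMSO, absorbance read at 540 nm.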

MCF7 = experiment: Cytotoxicity against human MCF7 cells assessed as reduction in cell viability incubated for 24 hrs by MTT assay; assay type: functional, cell-based; details: MCF7, 24 h; how it was run: as §1
MDA-MB-231 = experiment: Cytotoxicity against human MDA-MB-231 cells assessed as reduction in cell viability incubated for 24 hrs by MTT assay; assay type: functional, cell-based; details: MDA-MB-231, 24 h; how it was run: as §1
HEK293 = experiment: Cytotoxicity against human HEK293 cells assessed as reduction in cell viability incubated for 24 hrs by MTT assay; assay type: cell-based; details: HEK293, 24 h; how it was run: as §1
Tubulin (Homo sapiens) = Tubulin (Homo sapiens) (UniProt P68371+Q9H4B7+P0DPH7+P68366+Q13509+Q71U36+P04350+Q3ZCM7+P07437+P68363+Q9BQE3+Q6PEY2+Q13885+Q9BVA1+Q9BUF5); experiment: Induction of tubulin polymerization (unknown origin) at 10 uM incubated for 1 hr by spectrometric analysis; assay type: protein-complex assay

| SMILES | IC50 (PC-3) | IC50 (MCF7) | IC50 (MDA-MB-231) | IC50 (HEK293) | Activity (Tubulin (Homo sapiens)) |
| --- | --- | --- | --- | --- | --- |
| COc1ccc2c(c1)cc(-c1cc(OC)c(OC)c(OC)c1)n2Cc1ccccc1 | > 30 µM | > 30 µM | > 30 µM |  |  |
| COc1ccc2[nH]c(-c3cc(OC)c(OC)c(OC)c3)cc2c1 | > 30 µM | > 30 µM | > 30 µM |  |  |
| COc1ccc2c(c1)c(Cc1ccccc1)c(-c1cc(OC)c(OC)c(OC)c1)n2Cc1ccccc1 | > 30 µM | > 30 µM | > 30 µM |  |  |
| COc1ccc2c(c1)cc(-c1cc(OC)c(OC)c(OC)c1)n2Cc1ccc(O)cc1 | > 30 µM | > 30 µM | 17.3 µM |  |  |
| COc1ccc(Cc2c(-c3cc(OC)c(OC)c(OC)c3)n(Cc3ccc(OC)cc3)c3ccc(OC)cc23)cc1 | > 30 µM | > 30 µM | > 30 µM |  |  |
| CC/C(=C(\c1ccccc1)c1ccc(OCCN(C)C)cc1)c1ccccc1 [TAMOXIFEN] | 15.8 µM | 8.42 µM |  | 22.4 µM |  |
| COc1ccc2c(c1)c(Cc1ccc(O)cc1)c(-c1cc(OC)c(OC)c(OC)c1)n2Cc1ccc(O)cc1 | > 30 µM | > 30 µM | > 30 µM |  |  |
| CC(=O)O[C@H]1C(=O)[C@@]2(C)[C@H]([C@H](OC(=O)c3ccccc3)[C@]3(O)C[C@H](OC(=O)[C@H](O)[C@@H](NC(=O)c4ccccc4)c4ccccc4)C(C)=C1C3(C)C)[C@]1(OC(C)=O)CO[C@@H]1C[C@@H]2O [PACLITAXEL] | 2.6 µM | 0.48 µM | 1.6 µM | 5.8 µM | Active |
| COc1ccc2c(c1)cc(-c1cc(OC)c(OC)c(OC)c1)n2Cc1ccc(OCCN2CCCCC2)cc1 | 21.8 µM | 21.6 µM | > 30 µM |  |  |
| CCN(CC)CCOc1ccc(Cn2c(-c3cc(OC)c(OC)c(OC)c3)cc3cc(OC)ccc32)cc1 | 15 µM | 29.8 µM | 13.2 µM |  |  |
| COc1ccc2c(c1)cc(-c1cc(OC)c(OC)c(OC)c1)n2Cc1ccc(OCCN2CCCC2)cc1 | 6.03 µM | 5.08 µM | 12.4 µM |  |  |
| CCOC(=O)COc1ccc(Cn2c(-c3cc(OC)c(OC)c(OC)c3)cc3cc(OC)ccc32)cc1 | > 30 µM | > 30 µM | > 30 µM |  |  |
| COc1ccc2c(c1)c(Cc1ccc(OCc3ccccc3)cc1)c(-c1cc(OC)c(OC)c(OC)c1)n2Cc1ccc(OCc2ccccc2)cc1 | > 30 µM | > 30 µM | > 30 µM |  |  |
| COc1ccc2c(c1)cc(-c1cc(OC)c(OC)c(OC)c1)n2Cc1ccc(OC(C)CN(C)C)cc1 (stereo unspecified) | 13.3 µM | 14.7 µM | 10.6 µM |  |  |
| COc1ccc2c(c1)cc(-c1cc(OC)c(OC)c(OC)c1)n2Cc1ccc(OCc2ccccc2)cc1 | > 30 µM | > 30 µM | > 30 µM |  |  |
| COc1ccc(Cn2c(-c3cc(OC)c(OC)c(OC)c3)cc3cc(OC)ccc32)cc1 | > 30 µM | > 30 µM | > 30 µM |  |  |
| COc1ccc2c(c1)c(Cc1ccc(OCCN3CCCC3)cc1)c(-c1cc(OC)c(OC)c(OC)c1)n2Cc1ccc(OCCN2CCCC2)cc1 | 7.48 µM | 4.25 µM | 9.45 µM |  |  |
| COc1ccc2c(c1)cc(-c1cc(OC)c(OC)c(OC)c1)n2Cc1ccc(OCCN(C)C)cc1 | 6.87 µM | 6.67 µM | 7.84 µM |  |  |
